SMILES strings stand for the structures. Calls of active or inactive are those of the source. The calls are words filed in the database; no cut-off is given here.

The values below come from ChEMBL document CHEMBL5712886, “Discovery and Characterization of GSK2801, a Selective Chemical Probe for the Bromodomains BAZ2A and BAZ2B” (J Med Chem, 2016).

Settings in all cases: dose 0.2-1 µM
In assay [1] the target is T1, Bromodomain-containing protein 9 (Homo sapiens) (UniProt Q9H8M2).
T1 sequence (whole entry): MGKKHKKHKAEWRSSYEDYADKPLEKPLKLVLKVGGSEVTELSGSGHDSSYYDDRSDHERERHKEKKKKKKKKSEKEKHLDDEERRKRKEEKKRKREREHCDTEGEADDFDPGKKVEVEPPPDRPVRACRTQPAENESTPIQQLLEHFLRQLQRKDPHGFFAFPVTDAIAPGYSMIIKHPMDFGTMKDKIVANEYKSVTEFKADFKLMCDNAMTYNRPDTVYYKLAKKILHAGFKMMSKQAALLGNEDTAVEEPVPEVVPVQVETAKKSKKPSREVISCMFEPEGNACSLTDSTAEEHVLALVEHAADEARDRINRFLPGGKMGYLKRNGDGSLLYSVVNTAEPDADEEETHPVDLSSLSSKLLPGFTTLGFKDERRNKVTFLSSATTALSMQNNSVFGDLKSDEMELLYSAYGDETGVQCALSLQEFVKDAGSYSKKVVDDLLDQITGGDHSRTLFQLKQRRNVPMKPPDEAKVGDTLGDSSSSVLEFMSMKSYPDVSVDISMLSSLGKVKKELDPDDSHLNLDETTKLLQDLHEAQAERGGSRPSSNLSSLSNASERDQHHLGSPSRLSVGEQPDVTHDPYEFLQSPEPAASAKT
The assay can be described thus: Binding affinity to biotinylated BRD9 (unknown origin) expressed in Escherichia coli at 0.2 to 1 uM by Biolayer Interferometric analysis. In short, it runs like this: (§1)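 Bromodomains carrying a BirA biotin ligase targeting sequence, coexpressed with BirA in bacteria to give homogeneous in vivo biotin labelling, checked by mass spectrometry. Biotinylated proteins probed by biolayer interferometry with compound at two concentrations, 0.2 and 1.0 μM.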
In general terms: BLI is a label-free optical method that tracks binding on a fibre tip over time.

The target in assay [2] is ATPase family AAA domain-containing protein 2 (Homo sapiens) (UniProt Q6PL18). The assay can be described thus: Binding affinity to biotinylated ATAD2 (unknown origin) expressed in Escherichia coli at 0.2 to 1 uM by Biolayer Interferometric analysis. An outline of the steps: as §1
Assay [3] concerns the target Tyrosine-protein kinase BAZ1B (Homo sapiens) (UniProt Q9UIG0). Description: Binding affinity to biotinylated BAZ1B (unknown origin) expressed in Escherichia coli at 0.2 to 1 uM by Biolayer Interferometric analysis. An outline of the steps: as §1
For assay [4], the target named is Bromodomain-containing protein 2 (Homo sapiens) (UniProt P25440). The assay can be described thus: Binding affinity to biotinylated BRD2 bromodomain-1 (unknown origin) expressed in Escherichia coli at 0.2 to 1 uM by Biolayer Interferometric analysis. An outline of the steps:
as §1

Assay [5] has the same target. The assay can be described thus: Binding affinity to biotinylated BRD2 bromodomain-2 (unknown origin) expressed in Escherichia coli at 0.2 to 1 uM by Biolayer Interferometric analysis. In short, it runs like this:
as §1

For assay [6], the target named is Bromodomain-containing protein 3 (Homo sapiens) (UniProt Q15059). The assay can be described thus: Binding affinity to biotinylated BRD3 bromodomain-2 (unknown origin) expressed in Escherichia coli at 0.2 to 1 uM by Biolayer Interferometric analysis. In short, it runs like this: as §1
The target in assay [7] is Bromodomain-containing protein 4 (Homo sapiens) (UniProt O60885). Description: Binding affinity to biotinylated BRD4 bromodomain-1 (unknown origin) expressed in Escherichia coli at 0.2 to 1 uM by Biolayer Interferometric analysis. In short, it runs like this: as §1
In assay [8] the target is Bromodomain-containing protein 7 (Homo sapiens) (UniProt Q9NPI1). Description: Binding affinity to biotinylated BRD7 (unknown origin) expressed in Escherichia coli at 0.2 to 1 uM by Biolayer Interferometric analysis. In short, it runs like this: as §1
Assay [9] deals with Bromodomain testis-specific protein (Homo sapiens) (UniProt Q58F21). Description: Binding affinity to biotinylated BRDT bromodomain-1 (unknown origin) expressed in Escherichia coli at 0.2 to 1 uM by Biolayer Interferometric analysis. An outline of the steps: as §1
A further assay addresses Peregrin (Homo sapiens) (UniProt P55201). Description: Binding affinity to biotinylated BRPF1 bromodomain-1 (unknown origin) expressed in Escherichia coli at 0.2 to 1 uM by Biolayer Interferometric analysis. An outline of the steps: as §1
Assay [10] addresses Bromodomain and WD repeat-containing protein 3 (Homo sapiens) (UniProt Q6RI45). Description: Binding affinity to biotinylated BRWD3 bromodomain-2 (unknown origin) expressed in Escherichia coli at 0.2 to 1 uM by Biolayer Interferometric analysis. In short, it runs like this:
as §1

Assay [11] concerns the target Chromatin remodeling regulator CECR2 (Homo sapiens) (UniProt Q9BXF3). Description: Binding affinity to biotinylated CECR2 (unknown origin) expressed in Escherichia coli at 0.2 to 1 uM by Biolayer Interferometric analysis. An outline of the steps: as §1
The target in assay [12] is CREB-binding protein (Homo sapiens) (UniProt Q92793). The assay can be described thus: Binding affinity to biotinylated CREBBP (unknown origin) expressed in Escherichia coli at 0.2 to 1 uM by Biolayer Interferometric analysis. In short, it runs like this:
as §1

Assay [13] addresses Histone acetyltransferase p300 (Homo sapiens) (UniProt Q09472). Description: Binding affinity to biotinylated EP300 (unknown origin) expressed in Escherichia coli at 0.2 to 1 uM by Biolayer Interferometric analysis. An outline of the steps: as §1
For assay [14], the target named is ATPase family AAA domain-containing protein 2B (Homo sapiens) (UniProt Q9ULI0). Description: Binding affinity to biotinylated KIAA1240 (unknown origin) expressed in Escherichia coli at 0.2 to 1 uM by Biolayer Interferometric analysis. An outline of the steps:
as §1

Assay [15] addresses Protein polybromo-1 (Homo sapiens) (UniProt Q86U86). Description: Binding affinity to biotinylated PB1 bromodomain-1 (unknown origin) expressed in Escherichia coli at 0.2 to 1 uM by Biolayer Interferometric analysis. In short, it runs like this:
as §1

Assay [16] has the same target. Description: Binding affinity to biotinylated PB1 bromodomain-4 (unknown origin) expressed in Escherichia coli at 0.2 to 1 uM by Biolayer Interferometric analysis. An outline of the steps: as §1
Assay [17] has the same target. Description: Binding affinity to biotinylated PB1 bromodomain-5 (unknown origin) expressed in Escherichia coli at 0.2 to 1 uM by Biolayer Interferometric analysis. An outline of the steps: as §1
Assay [18] deals with Histone acetyltransferase KAT2B (Homo sapiens) (UniProt Q92831). The assay can be described thus: Binding affinity to biotinylated PCAF (unknown origin) expressed in Escherichia coli at 0.2 to 1 uM by Biolayer Interferometric analysis. In short, it runs like this:
as §1

Assay [19] deals with PH-interacting protein (Homo sapiens) (UniProt Q8WWQ0). The assay can be described thus: Binding affinity to biotinylated PHIP (unknown origin) expressed in Escherichia coli at 0.2 to 1 uM by Biolayer Interferometric analysis. In short, it runs like this:
as §1

For assay [20], the target named is SWI/SNF-related matrix-associated actin-dependent regulator of chromatin subfamily A member 4 (Homo sapiens, UniProt P51532). Description: Binding affinity to biotinylated SMARCA4 (unknown origin) expressed in Escherichia coli at 0.2 to 1 uM by Biolayer Interferometric analysis. An outline of the steps:
as §1

The target of assay [21] is Transcription initiation factor TFIID subunit 1-like (Homo sapiens) (UniProt Q8IZX4). Description: Binding affinity to biotinylated TAF1L bromodomain-1 (unknown origin) expressed in Escherichia coli at 0.2 to 1 uM by Biolayer Interferometric analysis. In short, it runs like this: as §1
Assay [22] has as its target Transcription intermediary factor 1-alpha (Homo sapiens) (UniProt O15164). Description: Binding affinity to biotinylated TIF1 bromodomain-1 (unknown origin) expressed in Escherichia coli at 0.2 to 1 uM by Biolayer Interferometric analysis. In short, it runs like this:
as §1

For assay [23], the target named is Bromodomain and WD repeat-containing protein 1 (Homo sapiens) (UniProt Q9NSI6). Description: Binding affinity to biotinylated WDR9 (unknown origin) expressed in Escherichia coli at 0.2 to 1 uM by Biolayer Interferometric analysis. In short, it runs like this:
as §1

Sequence of Protein polybromo-1 (Homo sapiens) (Q86U86 whole entry): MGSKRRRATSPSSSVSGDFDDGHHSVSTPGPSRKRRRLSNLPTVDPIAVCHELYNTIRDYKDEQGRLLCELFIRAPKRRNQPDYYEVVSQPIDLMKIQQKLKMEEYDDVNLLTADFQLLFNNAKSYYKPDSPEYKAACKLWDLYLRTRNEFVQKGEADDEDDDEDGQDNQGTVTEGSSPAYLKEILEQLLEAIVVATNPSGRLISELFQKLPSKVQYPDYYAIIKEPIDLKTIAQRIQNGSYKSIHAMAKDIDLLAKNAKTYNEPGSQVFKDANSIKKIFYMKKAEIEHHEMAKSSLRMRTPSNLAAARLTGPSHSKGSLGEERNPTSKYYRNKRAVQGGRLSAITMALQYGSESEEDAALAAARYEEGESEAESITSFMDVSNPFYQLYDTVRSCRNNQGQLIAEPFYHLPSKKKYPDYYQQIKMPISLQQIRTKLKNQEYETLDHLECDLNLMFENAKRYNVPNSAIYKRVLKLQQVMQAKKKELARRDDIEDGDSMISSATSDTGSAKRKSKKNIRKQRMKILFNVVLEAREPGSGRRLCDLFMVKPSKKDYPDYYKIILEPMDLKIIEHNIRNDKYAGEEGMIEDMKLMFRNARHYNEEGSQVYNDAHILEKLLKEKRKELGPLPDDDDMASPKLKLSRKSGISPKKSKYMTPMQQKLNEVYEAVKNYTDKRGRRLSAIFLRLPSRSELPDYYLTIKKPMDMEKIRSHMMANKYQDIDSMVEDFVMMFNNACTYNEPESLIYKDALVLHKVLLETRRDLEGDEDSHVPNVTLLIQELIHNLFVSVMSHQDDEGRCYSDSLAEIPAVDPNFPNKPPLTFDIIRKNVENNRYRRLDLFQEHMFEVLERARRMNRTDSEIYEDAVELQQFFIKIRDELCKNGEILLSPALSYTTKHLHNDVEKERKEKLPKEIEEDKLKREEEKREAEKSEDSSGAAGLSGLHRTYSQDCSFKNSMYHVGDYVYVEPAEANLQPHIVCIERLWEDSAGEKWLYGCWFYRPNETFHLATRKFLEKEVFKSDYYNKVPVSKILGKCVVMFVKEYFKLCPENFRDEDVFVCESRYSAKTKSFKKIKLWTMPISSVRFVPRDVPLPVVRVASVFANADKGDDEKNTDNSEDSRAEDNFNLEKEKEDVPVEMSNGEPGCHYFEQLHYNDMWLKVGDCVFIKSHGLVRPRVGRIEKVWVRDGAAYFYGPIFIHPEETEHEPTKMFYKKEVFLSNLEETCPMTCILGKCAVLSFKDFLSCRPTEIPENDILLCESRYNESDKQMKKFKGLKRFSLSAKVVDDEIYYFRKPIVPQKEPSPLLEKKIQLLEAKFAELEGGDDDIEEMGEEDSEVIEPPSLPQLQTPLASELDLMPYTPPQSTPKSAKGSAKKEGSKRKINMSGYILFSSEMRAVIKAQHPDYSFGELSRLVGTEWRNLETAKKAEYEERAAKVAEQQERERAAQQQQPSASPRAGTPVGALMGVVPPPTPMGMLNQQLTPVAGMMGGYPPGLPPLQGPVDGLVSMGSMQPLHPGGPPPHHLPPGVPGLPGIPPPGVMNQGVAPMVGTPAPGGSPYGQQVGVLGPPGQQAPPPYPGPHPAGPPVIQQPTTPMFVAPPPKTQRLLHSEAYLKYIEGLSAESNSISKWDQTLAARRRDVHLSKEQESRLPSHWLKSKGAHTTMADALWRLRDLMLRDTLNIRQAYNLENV
Sequence of Bromodomain-containing protein 2 (Homo sapiens) (P25440 whole entry, looked up): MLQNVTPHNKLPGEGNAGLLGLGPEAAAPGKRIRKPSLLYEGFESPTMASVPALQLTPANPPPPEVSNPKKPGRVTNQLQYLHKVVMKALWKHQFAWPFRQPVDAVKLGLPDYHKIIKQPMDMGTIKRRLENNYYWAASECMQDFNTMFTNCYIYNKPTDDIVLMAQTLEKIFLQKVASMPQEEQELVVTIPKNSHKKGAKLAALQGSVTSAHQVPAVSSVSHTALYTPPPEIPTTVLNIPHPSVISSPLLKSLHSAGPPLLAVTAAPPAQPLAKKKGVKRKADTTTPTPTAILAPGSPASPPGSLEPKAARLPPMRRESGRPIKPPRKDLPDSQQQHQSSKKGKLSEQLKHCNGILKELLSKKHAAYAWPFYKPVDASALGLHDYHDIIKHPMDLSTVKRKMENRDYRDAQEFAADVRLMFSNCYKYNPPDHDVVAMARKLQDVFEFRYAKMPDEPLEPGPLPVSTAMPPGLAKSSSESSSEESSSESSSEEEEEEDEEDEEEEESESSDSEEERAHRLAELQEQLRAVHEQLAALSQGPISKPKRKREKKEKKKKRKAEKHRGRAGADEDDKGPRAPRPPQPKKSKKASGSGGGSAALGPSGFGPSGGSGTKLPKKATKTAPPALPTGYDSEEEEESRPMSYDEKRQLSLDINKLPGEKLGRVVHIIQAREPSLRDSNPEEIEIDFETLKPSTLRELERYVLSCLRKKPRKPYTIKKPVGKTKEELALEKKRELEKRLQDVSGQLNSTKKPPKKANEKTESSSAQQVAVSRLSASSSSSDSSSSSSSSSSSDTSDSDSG
Sequence of SWI/SNF-related matrix-associated actin-dependent regulator of chromatin subfamily A member 4 (P51532 whole entry): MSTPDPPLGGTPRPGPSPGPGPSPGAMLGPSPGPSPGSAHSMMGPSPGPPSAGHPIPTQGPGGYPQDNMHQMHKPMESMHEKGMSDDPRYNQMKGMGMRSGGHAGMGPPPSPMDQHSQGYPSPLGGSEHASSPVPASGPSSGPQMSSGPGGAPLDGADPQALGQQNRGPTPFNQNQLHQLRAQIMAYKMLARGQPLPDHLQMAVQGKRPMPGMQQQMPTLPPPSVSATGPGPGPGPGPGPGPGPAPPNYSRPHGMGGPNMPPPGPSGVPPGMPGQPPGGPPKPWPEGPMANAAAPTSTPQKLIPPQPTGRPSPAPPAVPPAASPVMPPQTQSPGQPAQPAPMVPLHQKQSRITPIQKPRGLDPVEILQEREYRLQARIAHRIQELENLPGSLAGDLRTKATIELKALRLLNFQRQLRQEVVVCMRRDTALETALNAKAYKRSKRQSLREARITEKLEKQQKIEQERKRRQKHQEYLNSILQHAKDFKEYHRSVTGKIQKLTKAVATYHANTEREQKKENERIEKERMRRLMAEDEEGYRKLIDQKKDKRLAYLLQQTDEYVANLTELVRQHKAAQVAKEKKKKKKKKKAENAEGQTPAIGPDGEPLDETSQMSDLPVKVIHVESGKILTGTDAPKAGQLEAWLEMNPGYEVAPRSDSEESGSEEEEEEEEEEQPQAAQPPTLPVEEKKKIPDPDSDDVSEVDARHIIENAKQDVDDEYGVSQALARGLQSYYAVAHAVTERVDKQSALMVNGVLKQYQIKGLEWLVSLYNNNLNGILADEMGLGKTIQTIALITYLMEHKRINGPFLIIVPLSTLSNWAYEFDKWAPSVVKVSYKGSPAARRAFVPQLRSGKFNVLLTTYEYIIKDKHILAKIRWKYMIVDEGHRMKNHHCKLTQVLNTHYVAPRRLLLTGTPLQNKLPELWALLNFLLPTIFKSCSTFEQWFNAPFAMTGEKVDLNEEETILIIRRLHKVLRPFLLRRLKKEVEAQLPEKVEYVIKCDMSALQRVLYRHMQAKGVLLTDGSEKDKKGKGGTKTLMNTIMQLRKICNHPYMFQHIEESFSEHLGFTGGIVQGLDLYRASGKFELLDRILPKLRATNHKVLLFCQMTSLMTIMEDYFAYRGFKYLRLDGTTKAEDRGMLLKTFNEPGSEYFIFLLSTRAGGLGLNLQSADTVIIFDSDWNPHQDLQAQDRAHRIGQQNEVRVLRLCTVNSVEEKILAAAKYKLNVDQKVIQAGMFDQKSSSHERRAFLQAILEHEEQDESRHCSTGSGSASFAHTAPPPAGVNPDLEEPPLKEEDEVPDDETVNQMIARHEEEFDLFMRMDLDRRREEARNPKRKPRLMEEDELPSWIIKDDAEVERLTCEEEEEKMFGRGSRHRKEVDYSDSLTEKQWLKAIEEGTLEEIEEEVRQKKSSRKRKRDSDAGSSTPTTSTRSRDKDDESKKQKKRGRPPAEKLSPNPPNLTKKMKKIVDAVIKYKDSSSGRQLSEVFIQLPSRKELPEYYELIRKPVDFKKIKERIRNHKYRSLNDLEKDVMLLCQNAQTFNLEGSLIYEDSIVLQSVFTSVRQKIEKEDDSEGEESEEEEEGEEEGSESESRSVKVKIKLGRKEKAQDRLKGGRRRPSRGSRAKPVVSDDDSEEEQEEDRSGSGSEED
Sequence of Histone acetyltransferase KAT2B (Homo sapiens) (Q92831 whole entry, looked up): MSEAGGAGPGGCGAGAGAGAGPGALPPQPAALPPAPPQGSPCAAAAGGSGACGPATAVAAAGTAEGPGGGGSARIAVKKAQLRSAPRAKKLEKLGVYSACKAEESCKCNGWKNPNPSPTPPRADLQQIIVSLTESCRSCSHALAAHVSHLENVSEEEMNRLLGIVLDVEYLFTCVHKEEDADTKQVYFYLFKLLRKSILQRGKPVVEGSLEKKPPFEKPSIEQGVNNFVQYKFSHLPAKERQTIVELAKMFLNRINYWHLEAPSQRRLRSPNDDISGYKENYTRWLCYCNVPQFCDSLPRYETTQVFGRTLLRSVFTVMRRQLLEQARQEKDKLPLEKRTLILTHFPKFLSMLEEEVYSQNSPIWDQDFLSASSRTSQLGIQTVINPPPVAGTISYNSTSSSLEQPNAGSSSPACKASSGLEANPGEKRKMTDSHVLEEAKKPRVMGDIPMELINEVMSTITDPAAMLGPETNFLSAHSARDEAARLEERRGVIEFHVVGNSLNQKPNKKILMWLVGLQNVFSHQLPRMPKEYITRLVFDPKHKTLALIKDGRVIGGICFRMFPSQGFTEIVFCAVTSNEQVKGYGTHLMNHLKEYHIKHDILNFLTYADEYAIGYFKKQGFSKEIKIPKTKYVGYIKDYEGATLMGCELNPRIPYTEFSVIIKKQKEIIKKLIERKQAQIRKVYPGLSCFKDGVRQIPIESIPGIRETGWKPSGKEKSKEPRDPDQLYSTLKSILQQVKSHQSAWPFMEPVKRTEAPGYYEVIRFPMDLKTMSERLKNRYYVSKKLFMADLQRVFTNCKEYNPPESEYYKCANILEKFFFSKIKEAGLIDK

Regarding `CCCOc1ccn2c(C(C)=O)cc(-c3ccccc3S(C)(=O)=O)c2c1`, the result in assay [1] was Active. Also, the result in assay [2], in assay [3], in assay [4], in [5], in [6] and in assay [7] was inactive. Besides, the outcome (in [8]; in assay [9]; on Peregrin (Homo sapiens); in [10]; in assay [11]; in assay [12]) was inactive. The outcome in assay [13], in [14], in assay [15], in assay [16], in assay [17] and in assay [18] was inactive. Moreover, the outcome in assay [19], in assay [20], in assay [21], in assay [22] and in assay [23] was inactive.
Consider `CCCOc1ccn2c(C(C)=O)cc(-c3cccc(OC)c3)c2c1`, for which, in assay [1], the result was Active. In addition, the outcome in assay [2], in assay [3], in assay [4], in assay [5], in assay [6] and in assay [7] was inactive. The outcome (in [8]; in assay [9]; on Peregrin (Homo sapiens); in assay [10]; in assay [11]; in [12]) was inactive. Moreover, the outcome in [13], in assay [14], in assay [15], in assay [16], in [17] and in [18] was inactive. Besides, the outcome in [19], in [20], in [21], in assay [22] and in assay [23] was inactive.
